The source of these data is ChEMBL document CHEMBL1140692, “Toward the development of chemoprevention agents. Part II: Chemo-enzymatic synthesis and anti-inflammatory activities of a new class of 5-amino-2-substitutedphenyl-1,3-dioxacycloalkanes” (Bioorg Med Chem, 2007).

The test system of series [1] is Mus musculus. Briefly: Antiinflammatory activity in Kunming mouse assessed as inhibition of xylene-induced ear edema at 30 mg/kg, po after […]rs. The class given is functional. The gist of the method:
(§1)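 Male Kunming mice receive the agent orally as a suspension in 0.5% CMC; the vehicle group gets CMC alone. After 30 min, 0.03 ml xylene is applied to both surfaces of the right ear, and the left ear serves as control. At 2 h, mice are killed and 7-mm ear punches are weighed. Edema is taken as right minus left punch weight, and inhibition is calculated versus vehicle. n = 11; ANOVA.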

In series [2] the test system is Mus musculus. Description: Antiinflammatory activity in Kunming mouse assessed as inhibition of xylene-induced ear edema at 20 mg/kg, po after […]rs. The class given is functional. The gist of the method:
as §1

The subject of series [3] is Mus musculus. Briefly: Gastrointestinal toxicity in mouse assessed as tail bleeding time at 200 mg/kg, po after 30 mins. Format: organism-based. The arrangement: dose 200 mg/kg, route oral. As to conditions: in vivo, 0.5 h. The gist of the method:
(§2)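 Male mice (18–22 g) are dosed orally and compared with an NS group. At 30, 45, 60 and 90 min after dosing, each mouse is restrained in a tube holder and a 2-mm cut is made on the tail. Blood is wiped away every 30 s until flow stops, and the time to cessation is recorded.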

For series [4], the system named is Mus musculus. Briefly: Gastrointestinal toxicity in mouse assessed as tail bleeding time at 200 mg/kg, po after 90 mins. The conditions noted are these: in vivo, 1.5 h. The class given is organism-based. The arrangement: dose 200 mg/kg, route oral. A digest of the protocol:
as §2

Series [5] relates to Mus musculus. Description: Gastrointestinal toxicity in mouse assessed as tail bleeding time at 200 mg/kg, po after 45 mins. Format: organism-based. Further details: dose 200 mg/kg, route oral. The conditions noted are these: in vivo, 0.75 h. The gist of the method:
as §2

Series [6] concerns Mus musculus. Description: Antiinflammatory activity in Kunming mouse assessed as inhibition of xylene-induced ear edema at 10 mg/kg, po after […]rs. The class given is functional. The gist of the method: as §1
Series [7] relates to Mus musculus. Briefly: Antiinflammatory activity in Kunming mouse assessed as inhibition of xylene-induced ear edema at 5 mg/kg, po after […]rs. Format: functional. A digest of the protocol:
as §1

The test system of series [8] is Caco-2. Description: Ratio of permeability from apical to basolateral side over basolateral to apical side of human Caco-2 cell membrane. Format: ADME, cell-based. A general note: Caco-2 monolayers are a common model of the intestinal barrier.
The nature of series [9]: Inhibition of bovine brain PKC. Further details: species or system Bos taurus.
Series [10] deals with Mus musculus. Description: Gastrointestinal toxicity in mouse assessed as tail bleeding time at 200 mg/kg, po after 60 mins. Format: organism-based. The arrangement: dose 200 mg/kg, route oral. As to conditions: in vivo, 1 h. A digest of the protocol: as §2
Series [11] in a line: Permeability from basolateral to apical side of human Caco-2 cell membrane. Format: ADME, cell-based.
Series [12] can be described thus: Permeability from apical to basolateral side of human Caco-2 cell membrane. Format: ADME, cell-based.

The term inhibition in vivo denotes the drop in the measured response relative to a control, in per cent. As to `CC(=O)Oc1ccccc1C(=O)O` [ASPIRIN], the inhibition in vivo at 30 mg/kg in series [1] was 40.7%. Besides, in series [2], the inhibition in vivo at 20 mg/kg was determined as 40.7%.
Usually IC50 stands for the concentration needed to halve the response being measured. For orientation: Papp B→A means the apparent permeability from the basolateral to the apical side of a cell layer. The Papp A→B is the apparent permeability from the apical to the basolateral side of a cell layer. A higher Papp A→B goes with fast passage. For the compound `C[C@@H]1O[C@@H](c2ccc([N+](=O)[O-])cc2)OC[C@H]1N`, the Time in series [3] came to 118.4 s; in [4] it was 118.9 s; in [5] it was 119.2 s; in series [10] it was 117.2 s. The inhibition in vivo at 10 mg/kg in series [6] was 58%. Besides, the inhibition in vivo at 5 mg/kg in series [7] came to 42.3%. In addition, the Ratio in series [8] is listed as 1.87. For the same compound, the inhibition in vivo at 20 mg/kg in series [2] was 78.5%. In series [9], this compound had an IC50 of 890 µM. The same compound yielded a Papp B→A in series [11] of 6.96 ×10⁻⁶ cm/s. Further, the Papp A→B in [12] came to 13 ×10⁻⁶ cm/s.
Take `C[C@@H]1O[C@@H](c2ccc(Cl)cc2)OC[C@H]1N`: the Time in series [3] is 118.3 s; in series [4], 118.7 s; in series [5], 118.9 s; in series [10], 118.5 s. In [6], the inhibition in vivo at 10 mg/kg turned out to be 54.5%. For the same compound, in series [7], the inhibition in vivo at 5 mg/kg came out at 39.4%. The Ratio in series [8] came to 1.7. In series [2], the inhibition in vivo at 20 mg/kg is 66.7%. This compound came in with an IC50 in series [9] of 1100 µM. Further, the Papp B→A in [11] came to 7.01 ×10⁻⁶ cm/s. Further, the Papp A→B in series [12] is 11.9 ×10⁻⁶ cm/s.
